This is an account of results in article PMC10694828 (RSC Advances, 2023).

By IC50 is commonly meant the concentration needed to halve the response being measured. The term Papp denotes the rate of passage across a membrane or cell layer, normalised by area and donor concentration. For orientation: Ki means a measure of affinity in units of concentration, obtained from inhibition or displacement.

Data set [1] deals with T1, MAO-B (Homo sapiens, UniProt P27338).
T1 sequence (P27338 1-520): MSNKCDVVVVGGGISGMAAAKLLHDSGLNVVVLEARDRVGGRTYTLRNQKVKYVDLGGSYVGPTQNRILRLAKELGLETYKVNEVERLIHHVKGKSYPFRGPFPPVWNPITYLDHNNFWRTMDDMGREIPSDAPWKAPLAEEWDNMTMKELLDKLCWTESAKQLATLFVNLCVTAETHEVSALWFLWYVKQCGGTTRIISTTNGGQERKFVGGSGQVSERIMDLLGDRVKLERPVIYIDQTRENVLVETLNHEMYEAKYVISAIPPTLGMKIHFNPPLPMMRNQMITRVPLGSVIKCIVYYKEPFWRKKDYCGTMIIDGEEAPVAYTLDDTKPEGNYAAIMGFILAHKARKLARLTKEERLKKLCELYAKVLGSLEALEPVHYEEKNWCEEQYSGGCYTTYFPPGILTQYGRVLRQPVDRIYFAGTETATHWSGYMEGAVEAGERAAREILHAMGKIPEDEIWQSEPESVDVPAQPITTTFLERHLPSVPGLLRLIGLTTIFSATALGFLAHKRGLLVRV
Nature of the data set: MAO-B inhibition, continuous assay with benzylamine. Conditions: for SI (selectivity index for MAO-B compared to MAO-A): (IC50 of MAO-A)/(IC50 of MAO-B); for remaining activity at 10 µM: read-out: Residual activity at 10 μM (%) MAO-B. The format is biochemical.

The next data set can be described thus: PAMPA for BBB permeation. The format is in vitro ADME. To be noted: for Papp: PAMPA; for Experimental Pe / Prediction (CNS permeation): PAMPA-BBB. The method, boiled down: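 Passive BBB permeation by PAMPA on a filter membrane with 0.45 micron pores, 125 microns thick. Drug concentrations in donor, receiver and reference wells were measured by UV spectroscopy. Pe (10−6 cm s−1) was calculated as […]. Pe > 4.00 was classed CNS+ (high permeation).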

In another data set the target is T2, recombinant human MAO-A (Homo sapiens, UniProt P21397).
T2 sequence (P21397 1-527): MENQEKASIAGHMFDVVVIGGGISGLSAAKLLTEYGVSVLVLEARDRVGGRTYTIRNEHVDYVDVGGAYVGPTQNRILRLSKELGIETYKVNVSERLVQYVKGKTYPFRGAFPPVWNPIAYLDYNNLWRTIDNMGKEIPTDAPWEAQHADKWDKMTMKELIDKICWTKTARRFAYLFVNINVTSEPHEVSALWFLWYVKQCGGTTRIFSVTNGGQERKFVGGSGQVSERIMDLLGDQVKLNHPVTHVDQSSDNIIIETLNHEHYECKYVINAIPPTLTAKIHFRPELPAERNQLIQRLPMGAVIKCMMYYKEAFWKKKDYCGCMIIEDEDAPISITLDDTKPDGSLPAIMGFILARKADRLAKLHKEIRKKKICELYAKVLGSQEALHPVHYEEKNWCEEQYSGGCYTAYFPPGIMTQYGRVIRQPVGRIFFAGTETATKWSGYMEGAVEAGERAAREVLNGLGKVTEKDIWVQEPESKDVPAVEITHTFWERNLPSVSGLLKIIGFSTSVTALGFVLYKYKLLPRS
Put plainly: MAO-A inhibition, continuous assay with kynuramine. Type of data set: biochemical. To be noted: for remaining activity at 10 µM: read-out: Residual activity at 10 μM (%) MAO-A.

For data set [2], the target named is T1, MAO-B. Put plainly: Reversibility of MAO-B inhibition by dialysis. The format is biochemical. To be noted: for Reversibility of MAO-B inhibition: dialysis; for Relative MAO-B activity, undialyzed (AU) / Relative MAO-B activity, dialyzed (AD): ~2.0 times IC50, 30 min preincubation; for Relative MAO-B activity, dialyzed (AD): dialyzed 6 h with two buffer changes.

The target of data set [3] is T1, MAO-B. Nature of the data set: Enzyme kinetics of MAO-B inhibition. The format is biochemical. Conditions: for Inhibition type for MAO-B: Lineweaver–Burk plots. Put shortly:
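Recombinant human MAO-B. Activity was followed continuously by absorbance at 250 nm with benzylamine as substrate at five concentrations (0.0375–0.60 […]). Three inhibitor concentrations were tested against each substrate level. The inhibition pattern and Ki came from Lineweaver–Burk plots and from secondary plots of slope versus inhibitor concentration.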

With `O=C1Nc2ccccc2/C1=N/N=Cc1ccc(OCc2ccccc2)cc1` [ISB1, (3Z)-3-((4-(benzyloxy)benzylidene)hydrazineylidene)indolin-2-one], at MAO-B [1], the IC50 was 124 ± 7 nM, the “SI (selectivity index for MAO-B compared to MAO-A)” value was found to be 55.03 and the remaining activity at 10 µM was -8.77 ± 0.14%. In addition, in the data set “PAMPA for BBB permeation”, the Papp turned out to be 4.93 ± 0.13 ×10⁻⁶ cm/s, the “Experimental Pe” value is given as “higher than 4.0 ×10^−6 cm s^−1” and the “Prediction (CNS permeation)” value was “CNS+ (Pe (10^−6 cm s^−1) > 4.00: CNS+ (high permeation))”. Moreover, on recombinant human MAO-A, the 50% inhibitory concentration (IC50) was 6824 ± 49 nM and the remaining activity at 10 µM came to 38.78 ± 0.25%. On MAO-B [2], the “Reversibility of MAO-B inhibition” value was “reversible”; the “Relative MAO-B activity, undialyzed (AU)” value was found to be 31.61%; the “Relative MAO-B activity, dialyzed (AD)” value came out at 83.77%. Besides, on MAO-B [3], the affinity, expressed as Ki, was 55 ± 10 nM and the “Inhibition type for MAO-B” value is “competitive”.
For the molecule `O=C1Nc2ccc(F)cc2C1=NN=Cc1ccc(OCc2ccccc2)cc1` [ISB3], on MAO-B [1], half-maximal inhibition (IC50) required 13900 ± 204 nM, the “SI (selectivity index for MAO-B compared to MAO-A)” value is recorded as above 2.87 and the remaining activity at 10 µM was 59.6 ± 1.11%. Besides, on recombinant human MAO-A, the IC50 was above 40000 nM and the remaining activity at 10 µM is 74.5 ± 0.95%.
On the same counts, the results for `O=C1Nc2ccccc2C1=NN=Cc1cccc(OCc2ccccc2)c1` [ISBB1] are 540 ± 29 nM, 2.91, 1.99 ± 0.86%, 1570 ± 48 nM and 4.84 ± 1.61%.
For the molecule `O=C1Nc2ccccc2/C1=N/N=Cc1ccc(OCc2cccc(F)c2)cc1` [ISFB1, (3Z)-3-((4-((3-fluorobenzyl)oxy)benzylidene)hydrazineylidene)indolin-2-one], on MAO-B [1], the IC50 was found to be 135 ± 2 nM and the remaining activity at 10 µM was -3.03 ± 0.24%. Further, in “PAMPA for BBB permeation”, the Papp was found to be 4.09 ± 0.24 ×10⁻⁶ cm/s, the “Experimental Pe” value is reported as “higher than 4.0 ×10^−6 cm s^−1” and the “Prediction (CNS permeation)” value is reported as “CNS+ (Pe (10^−6 cm s^−1) > 4.00: CNS+ (high permeation))”. Moreover, on recombinant human MAO-A, the 50% inhibitory concentration (IC50) stood at 678 ± 6 nM and the remaining activity at 10 µM came out at 4.17 ± 0.32%. At MAO-B [2], the “Reversibility of MAO-B inhibition” value is recorded as “reversible”; the “Relative MAO-B activity, undialyzed (AU)” value is 31.42%; the “Relative MAO-B activity, dialyzed (AD)” value stood at 79.32%. Moreover, at MAO-B [3], affinity was put at a Ki of 69 ± 25 nM and the “Inhibition type for MAO-B” value was “competitive”.
With `O=C1Nc2ccc(Br)cc2C1=NN=Cc1ccc(OCc2cccc(F)c2)cc1` [ISFB2], at MAO-B [1], the IC50 was found to be 16000 ± 308 nM, the “SI (selectivity index for MAO-B compared to MAO-A)” value is above 2.49 and the remaining activity at 10 µM turned out to be 57.6 ± 1.1%. Also, on recombinant human MAO-A, the concentration for half-maximal inhibition (IC50) is above 40000 nM and the remaining activity at 10 µM worked out at 88.5 ± 1.38%.
